A short description of series [1]: Selectivity index, ratio of CC50 for human MT4 cells to EC50 for HIV 3B. It counts as toxicity, cell-based. Conditions: read-out: Ratio CC50/EC50.
For series [2], the system named is Human immunodeficiency virus. Kind of series: Antiviral activity against HIV 3B in human MT4 cells assessed as inhibition of virus-induced cytopathogenicity by MTT assay. The following applies: Human immunodeficiency virus 1, 3B. The class given is functional, organism-based. A digest of the protocol:
(§1)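 MT-4 cells resuspended at 6 × 10⁵ cells/mL, infected with HIV-1 IIIB or HIV-2 ROD at 100–300 CCID50, serial 5-fold compound dilutions. After 5 days, viability read by MTT reduction at 540 and 690 nm, median OD of three wells. EC50 = concentration giving 50% protection from viral cytopathic effect; mean ± SD of three separate experiments.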

Series [3] can be described thus: Selectivity index, ratio of CC50 for human MT4 cells to EC50 for HIV ROD. The class given is toxicity, cell-based. The following applies: read-out: Ratio CC50/EC50.
The subject of series [4] is Human immunodeficiency virus. Kind of series: Antiviral activity against HIV ROD in human MT4 cells assessed as inhibition of virus-induced cytopathogenicity by MTT assay. The class given is functional, organism-based. The following applies: Human immunodeficiency virus 2, ROD. A digest of the protocol: as §1
Series [5] is described as follows: Cytotoxicity against mock-infected human PBMC. The class given is cell-based. Summed up:
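Mock-infected PHA-stimulated PBMCs cultured with serial compound dilutions. Viability determined by trypan blue exclusion. CC50 = concentration reducing viability by 50%; mean ± SD of at least two separate experiments.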

Series [6] is described as follows: Cytotoxicity against mock-infected human MT4 cells by MTT assay. It counts as cell-based. Summed up:
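Mock-infected MT-4 cells (6 × 10⁵ cells/mL) exposed to serial 5-fold compound dilutions in parallel with infected cultures. After 5 days, viability measured by MTT formazan absorbance (540 and 690 nm; median OD of three wells). CC50 = concentration reducing OD540 of mock-infected control by 50%; mean ± SD of three separate experiments.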

Series [7] can be described thus: Selectivity index, ratio of IC50 for human PBMC to IC50 for HIV 3B.
Series [8] concerns Human immunodeficiency virus. Description: Antiviral activity against HIV 3B in PHA-stimulated human PBMC assessed as inhibition of p24 antigen production by ELISA. The following applies: Human immunodeficiency virus 1, 3B. It counts as functional, organism-based. A digest of the protocol: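 PBMCs from healthy donors isolated by density centrifugation, PHA-stimulated 3 days, washed, plated at 2 × 10⁵ per 200 µL with serial compound dilutions and infected with HIV at 1000 CCID50 per mL. On day 4, supernatant partly replaced with fresh compound-containing medium. At day 7, p24 in supernatant measured by ELISA. EC50 = 50% inhibition of p24; mean ± SD, at least two experiments.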

Converted amounts (≈) assume the structure as drawn. Where only a bound is given, the exact number is not on record here.

Turning to `Cn1cc(C(=O)O)c(=O)c2cc(N)c(N3CCN(c4ccccn4)CC3)cc21`, the selectivity ratio is 15 in series [1] and 10 in series [3]. Also, the figures for the half-maximal effective concentration (EC50) in series [2] and in series [4] were 0.058 µg/mL (≈ 0.153 µM) and 0.097 µg/mL (≈ 0.256 µM), respectively.
As for `Cn1cc(C(=O)O)c(=O)c2cc(O)c(N3CCN(c4ccc5ccccc5n4)CC3)cc21`, the selectivity ratio in series [1] is 6; in series [3] it was 14. Moreover, the cytotoxic concentration (CC50) in series [5] is 1.91 µg/mL (≈ 4.44 µM); in series [6] it was 0.47 µg/mL (≈ 1.09 µM). Also, the values for the EC50 in series [2], in series [4] and in series [8] were 0.08 µg/mL (≈ 0.186 µM), 0.033 µg/mL (≈ 0.0767 µM) and 0.26 µg/mL (≈ 0.604 µM), respectively. In series [7], the “Ratio CC50/EC50” value is on record as 7.
Turning to `Cn1cc(C(=O)O)c(=O)c2cc(O)c(N3CCN(c4cccc(C(F)(F)F)c4)CC3)cc21`, the CC50 in series [5] is 1.61 µg/mL (≈ 3.6 µM); in series [6], 1.13 µg/mL (≈ 2.53 µM). The results for the concentration giving a half-maximal response (EC50) in series [2], in series [4] and in series [8] were at least 1.13 µg/mL, at least 0.133 µg/mL and 0.4 µg/mL (≈ 0.894 µM), respectively. The “Ratio CC50/EC50” value in series [7] was 4.
Turning to `Cn1cc(C(=O)O)c(=O)c2cc(O)c(N3CCN(c4nc5ccccc5s4)CC3)cc21`, the selectivity ratio in series [1] and in series [3] was below 1 in each case. The EC50 in series [2] and in series [4] was above 0.02 µg/mL each time. This compound also came in with a 50% cytotoxic concentration (CC50) in series [6] of 0.02 µg/mL (≈ 0.0458 µM).
Turning to `Cn1cc(C(=O)O)c(=O)c2cc(O)c(N3CCN(c4cnccn4)CC3)cc21`, the selectivity ratio in series [1] and in series [3] was below 1 in each case. The half-maximal effective concentration (EC50) in series [2] and in series [4] was above 125 µg/mL throughout. Moreover, in series [6], the half-maximal cytotoxic concentration (CC50) is above 125 µg/mL.
`Cn1cc(C(=O)O)c(=O)c2cc(C(F)(F)F)c(N3CCN(c4nc5ccccc5s4)CC3)cc21`: the selectivity ratio in series [1] and in series [3] was below 1 in each case. Besides, the EC50 in series [2] and in series [4] was above 0.54 µg/mL throughout. Besides, the CC50 in series [6] turned out to be 0.54 µg/mL (≈ 1.11 µM).
Turning to `Cn1cc(C(=O)O)c(=O)c2cc(C(F)(F)F)c(N3CCN(c4ccccn4)CC3)cc21`, the selectivity ratio in series [1] and in series [3] was below 1 throughout. For the same compound, the concentration giving a half-maximal response (EC50) in series [2] and in series [4] was above 13.9 µg/mL throughout. This compound also yielded a CC50 in series [6] of 13.9 µg/mL (≈ 32.2 µM).
On to `Cn1cc(C(=O)O)c(=O)c2cc(C(F)(F)F)c(N3CCN(c4cccc(C(F)(F)F)c4)CC3)cc21`, for which the selectivity ratio in series [1] and in series [3] was below 1 each time. Also, the EC50 in series [2] and in series [4] was above 1.65 µg/mL throughout. Also, the CC50 in series [6] came out at 1.65 µg/mL (≈ 3.3 µM).
As to `COc1cc2c(=O)c(C(=O)O)cn(C)c2cc1N1CCN(c2ccccn2)CC1`, the selectivity ratio amounted to 5 in series [1] and 6.5 in series [3]. The CC50 in series [5] amounted to 8.46 µg/mL (≈ 21.4 µM); in series [6] it was 2.55 µg/mL (≈ 6.47 µM). In addition, the EC50 in series [2] came out at 0.47 µg/mL (≈ 1.19 µM); in series [4], 0.4 µg/mL (≈ 1.01 µM); in series [8] it was 1.78 µg/mL (≈ 4.51 µM). The “Ratio CC50/EC50” value in series [7] is listed as 5.
Regarding `COc1cc2c(=O)c(C(=O)O)cn(C)c2cc1N1CCN(c2nc3ccccc3s2)CC1`, the selectivity ratio in series [1] and in series [3] was below 1 in each case. Besides, the EC50 in series [2] and in series [4] was above 0.05 µg/mL in each case. The compound further gave a CC50 in series [6] of 0.05 µg/mL (≈ 0.111 µM).
`Cn1cc(C(=O)O)c(=O)c2cc(O)c(N3CCN(c4ccccn4)CC3)cc21`: the selectivity ratio in series [1] is above 68; in series [3] it was above 96. For the same compound, the values for the CC50 in series [5] and in series [6] were at least 17.2 µg/mL and above 125 µg/mL, respectively. In addition, the EC50 in series [2] turned out to be 1.85 µg/mL (≈ 4.86 µM); in series [4], 1.31 µg/mL (≈ 3.44 µM); in series [8] it was 0.39 µg/mL (≈ 1.03 µM). Further, the “Ratio CC50/EC50” value in series [7] was “>=44”.
Regarding `Cc1ccnc2c1NC(=O)c1cccnc1N2C1CC1` [NEVIRAPINE], the selectivity ratio in series [1] was above 176. The EC50 is 0.023 µg/mL (≈ 0.0864 µM) in series [2] and above 4 µg/mL in series [4]. The compound also displayed a CC50 in series [6] above 4 µg/mL.
For the compound `Cc1cn([C@H]2C[C@H](N=[N+]=[N-])[C@@H](CO)O2)c(=O)[nH]c1=O` [ZIDOVUDINE], the selectivity ratio was 1340 in series [1] and 2480 in series [3]. The EC50 in series [2] was 0.0015 µg/mL (≈ 0.00561 µM); in series [4] it was 0.0008 µg/mL (≈ 0.00299 µM). The compound also returned a CC50 in series [6] of 2.01 µg/mL (≈ 7.52 µM).

The record behind these values is ChEMBL document CHEMBL1140865, “Studies on anti-HIV quinolones: new insights on the C-6 position” (Bioorg Med Chem, 2009).
